# ChEMBL document CHEMBL1135850, “P1 Phenethyl peptide boronic acid inhibitors of HCV NS3 protease” (Bioorg Med Chem Lett, 2002)
# Peptide text beside a SMILES is read from it. * marks the point of attachment. X3 = CC1(C)[C@@H]2C[C@H]3OB([C@H](CCc4cccc(C(F)(F)F)c4)N*)O[C@@]3(C)[C@H]1C2; X4 = CC1(C)[C@@H]2C[C@H]3OB([C@H](CCc4cccc(F)c4)N*)O[C@@]3(C)[C@H]1C2; X12 = CC(C)CC[C@H](N*)B1O[C@@H]2C[C@@H]3C[C@@H](C3(C)C)[C@]2(C)O1; X11 = CCCCCC[C@H](N*)B1O[C@@H]2C[C@@H]3C[C@@H](C3(C)C)[C@]2(C)O1; X14 = CCCC[C@H](N*)B1O[C@@H]2C[C@@H]3C[C@@H](C3(C)C)[C@]2(C)O1
# Molecular target: NS3 (Hepatitis C virus, UniProt A3EZJ3)
# Assay: Binding affinity against Hepatitis C virus NS3 protease
# Set-up: species or system Hepacivirus hominis
# In short: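 Continuous fluorescence assay with 4 nM NS3 protease plus NS4A cofactor peptide, in 50 mM Tris pH 7.0, 5 mM DTT, 50% glycerol, 2% CHAPS. Serially diluted inhibitors, given as boronic acid pinanediol esters, were preincubated with enzyme for 15 min. The reaction was started with the FRET ester substrate Ac-DED(EDANS)EEAbuψ[COO]ASK(DABCYL)-NH2 at ambient temperature and read at excitation 360 nm, emission 530 nm.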
row,SMILES,Ki
1,CC(C)c1ccc(CC[C@H](NC(=O)[C@@H]2CCCN2C(=O)[C@@H](NC(=O)[C@@H](NC(=O)[C@H](CCC(=O)O)NC(=O)[C@@H](N)CC(=O)O)C(C)C)C(C)C)B2O[C@@H]3C[C@@H]4C[C@@H](C4(C)C)[C@]3(C)O2)cc1,5 nM
2,CC(C)[C@H](NC(=O)[C@H](CCC(=O)O)NC(=O)[C@@H](N)CC(=O)O)C(=O)N[C@H](C(=O)N1CCC[C@H]1C(=O)N[C@@H](CCc1cccc(C(F)(F)F)c1)B1O[C@@H]2C[C@@H]3C[C@@H](C3(C)C)[C@]2(C)O1)C(C)C (H-DEVVP-X3),25 nM
3,CC(C)[C@H](NC(=O)[C@H](CCC(=O)O)NC(=O)[C@@H](N)CC(=O)O)C(=O)N[C@H](C(=O)N1CCC[C@H]1C(=O)N[C@@H](CCc1ccc(C(F)(F)F)cc1)B1O[C@@H]2C[C@@H]3C[C@@H](C3(C)C)[C@]2(C)O1)C(C)C,2 nM
4,Cc1cccc(CC[C@H](NC(=O)[C@@H]2CCCN2C(=O)[C@@H](NC(=O)[C@@H](NC(=O)[C@H](CCC(=O)O)NC(=O)[C@@H](N)CC(=O)O)C(C)C)C(C)C)B2O[C@@H]3C[C@@H]4C[C@@H](C4(C)C)[C@]3(C)O2)c1,34 nM
5,CCCCCC[C@H](NC(=O)[C@@H]1CCCN1C(=O)[C@@H](NC(=O)[C@@H](NC(=O)[C@H](CCC(=O)O)NC(=O)[C@@H](N)CC(=O)O)C(C)C)C(C)C)B1O[C@@H]2C[C@@H]3C[C@@H](C3(C)C)[C@]2(C)O1 (H-DEVVP-X11),13 nM
6,Cc1ccc(CC[C@H](NC(=O)[C@@H]2CCCN2C(=O)[C@@H](NC(=O)[C@@H](NC(=O)[C@H](CCC(=O)O)NC(=O)[C@@H](N)CC(=O)O)C(C)C)C(C)C)B2O[C@@H]3C[C@@H]4C[C@@H](C4(C)C)[C@]3(C)O2)cc1,17 nM
7,CCCC[C@H](NC(=O)[C@@H]1CCCN1C(=O)[C@@H](NC(=O)[C@@H](NC(=O)[C@H](CCC(=O)O)NC(=O)[C@@H](N)CC(=O)O)C(C)C)C(C)C)B1O[C@@H]2C[C@@H]3C[C@@H](C3(C)C)[C@]2(C)O1 (H-DEVVP-X14),11 nM
8,CC(C)[C@H](NC(=O)[C@H](CCC(=O)O)NC(=O)[C@@H](N)CC(=O)O)C(=O)N[C@H](C(=O)N1CCC[C@H]1C(=O)N[C@@H](CCc1ccc(-c2ccccc2)cc1)B1O[C@@H]2C[C@@H]3C[C@@H](C3(C)C)[C@]2(C)O1)C(C)C,7 nM
9,CC(C)[C@H](NC(=O)[C@H](CCC(=O)O)NC(=O)[C@@H](N)CC(=O)O)C(=O)N[C@H](C(=O)N1CCC[C@H]1C(=O)N[C@@H](CCc1ccc(F)cc1)B1O[C@@H]2C[C@@H]3C[C@@H](C3(C)C)[C@]2(C)O1)C(C)C,6 nM
10,CC(C)C[C@H](NC(=O)[C@@H]1CCCN1C(=O)[C@@H](NC(=O)[C@@H](NC(=O)[C@H](CCC(=O)O)NC(=O)[C@@H](N)CC(=O)O)C(C)C)C(C)C)B1O[C@@H]2C[C@@H]3C[C@@H](C3(C)C)[C@]2(C)O1,8 nM
11,CC(C)[C@H](NC(=O)[C@H](CCC(=O)O)NC(=O)[C@@H](N)CC(=O)O)C(=O)N[C@H](C(=O)N1CCC[C@H]1C(=O)N[C@@H](CCc1ccc(C2CCCCC2)cc1)B1O[C@@H]2C[C@@H]3C[C@@H](C3(C)C)[C@]2(C)O1)C(C)C,3 nM
12,COc1ccc(CC[C@H](NC(=O)[C@@H]2CCCN2C(=O)[C@@H](NC(=O)[C@@H](NC(=O)[C@H](CCC(=O)O)NC(=O)[C@@H](N)CC(=O)O)C(C)C)C(C)C)B2O[C@@H]3C[C@@H]4C[C@@H](C4(C)C)[C@]3(C)O2)cc1,3 nM
13,CC(C)CC[C@H](NC(=O)[C@@H]1CCCN1C(=O)[C@@H](NC(=O)[C@@H](NC(=O)[C@H](CCC(=O)O)NC(=O)[C@@H](N)CC(=O)O)C(C)C)C(C)C)B1O[C@@H]2C[C@@H]3C[C@@H](C3(C)C)[C@]2(C)O1 (H-DEVVP-X12),39 nM
14,CC(C)[C@H](NC(=O)[C@H](CCC(=O)O)NC(=O)[C@@H](N)CC(=O)O)C(=O)N[C@H](C(=O)N1CCC[C@H]1C(=O)N[C@@H](CCc1cccc(F)c1)B1O[C@@H]2C[C@@H]3C[C@@H](C3(C)C)[C@]2(C)O1)C(C)C (H-DEVVP-X4),9 nM
15,CC(C)[C@H](NC(=O)[C@H](CCC(=O)O)NC(=O)[C@@H](N)CC(=O)O)C(=O)N[C@H](C(=O)N1CCC[C@H]1C(=O)N[C@@H](CCc1ccc(O)cc1)B1O[C@@H]2C[C@@H]3C[C@@H](C3(C)C)[C@]2(C)O1)C(C)C,8 nM
